Activity calls are given as the source filed them. The calls are words filed in the database; no cut-off is given here.
Experiments:
[1] = test system: Radical scavenging activity; experiment: Antioxidant activity assessed as DPPH free radical scavenging activity at 100 uM; assay type: functional
In short: (§1)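 Compound solutions in ethanol were mixed with an equal volume of DPPH in absolute ethanol, giving compound concentrations of 50 and 100. Ethanol served as the control. Absorbance at 517 nm was read after 20 and 60 min at room temperature. Each run was done at least in triplicate, with the SD of absorbance under 10% of the mean.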

[2] = test system: Radical scavenging activity; experiment: Antioxidant activity assessed as DPPH free radical scavenging activity at 100 uM after 20 mins; assay type: functional; in short: as §1
Glycine max = experiment: Inhibition of soybean lipoxygenase assessed as conversion of sodium linoleate to 13-hydroperoxylinoleic acid at 100 uM
In short: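 Soybean lipoxygenase was measured by UV absorbance. Runs were done at least in triplicate, with the SD of absorbance under 10% of the mean.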

[3] = test system: Radical scavenging activity; experiment: Antioxidant activity assessed as DPPH free radical scavenging activity at 100 uM after 60 mins; assay type: functional; in short: as §1
[4] = Antioxidant activity assessed as inhibition of AAPH-induced lipid peroxidation at 100 uM; assay type: functional
[5] = Antioxidant activity assessed as hydroxyl radical scavenging activity at 100 uM after 30 mins; assay type: functional
[6] = Antioxidant activity assessed as inhibition of superoxide anion radical production at 100 uM after 2 mins by nitroblue tetrazolium method; assay type: functional
In short: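 This was a nitroblue tetrazolium assay. The mixture held […] in 19 mM phosphate buffer, pH 7.4. Compounds were preincubated 2 min before NADH was added. After 2 min at room temperature, absorbance at 560 nm was read against a PMS-containing blank. Runs were done at least in triplicate.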

[7] = test system: Radical scavenging activity; experiment: Antioxidant activity assessed as reduction in DPPH free radical at 50 uM after 60 mins; assay type: functional; in short: as §1
[8] = test system: Radical scavenging activity; experiment: Antioxidant activity assessed as reduction in DPPH stable free radical at 50 uM after 20 mins; assay type: functional; in short: as §1

Cc1ccc2oc(=O)ccc2c1-n1cccc1
Activity [1]: Dose-dependent effect | Activity [2]: 7% | inhibition (Glycine max): 55.5% | Activity [3]: 7% | inhibition [4]: 71% | inhibition [5]: 91% | inhibition [6]: inactive | Activity [7]: inactive | Activity [8]: inactive

Cc1ccc2oc(=O)ccc2c1N1CC=CC1
Activity [1]: Dose-dependent effect | Activity [2]: 5% | Activity [3]: 5% | inhibition [4]: 57% | inhibition [6]: inactive | Activity [7]: inactive | Activity [8]: inactive

O=c1cc(N2CC=CC2)c2ccccc2o1
Activity [2]: 8% | inhibition (Glycine max): 43% | Activity [3]: 27% | inhibition [4]: 100% | inhibition [5]: 83% | inhibition [6]: inactive | Activity [7]: inactive | Activity [8]: inactive

O=c1ccc2cc(-n3cccc3)ccc2o1
Activity [1]: Dose-dependent effect | Activity [2]: 18% | Activity [3]: 19% | inhibition [4]: 1% | inhibition [6]: inactive | Activity [7]: inactive | Activity [8]: inactive

Cc1cc2ccc(=O)oc2cc1N1CC=CC1
Activity [1]: Dose-dependent effect | Activity [2]: 5% | inhibition (Glycine max): 52.5% | Activity [3]: 7% | inhibition [4]: 24% | inhibition [5]: 41% | inhibition [6]: inactive | Activity [7]: inactive | Activity [8]: inactive

Cc1cc2oc(=O)ccc2cc1N1CC=CC1
Activity [1]: Dose-dependent effect | Activity [2]: 9% | inhibition (Glycine max): 60% | Activity [3]: 10% | inhibition [4]: 91% | inhibition [5]: 77% | inhibition [6]: inactive | Activity [7]: inactive | Activity [8]: inactive

Cc1cc2ccc(=O)oc2cc1-n1cccc1
Activity [1]: Dose-dependent effect | Activity [2]: 13% | Activity [3]: 13% | inhibition [5]: 88% | inhibition [6]: inactive | Activity [7]: inactive | Activity [8]: inactive

Cc1cc2oc(=O)ccc2cc1-n1cccc1
Activity [1]: Dose-dependent effect | Activity [2]: 14% | Activity [3]: 14% | inhibition [6]: inactive | Activity [7]: inactive | Activity [8]: inactive

Cc1cc(=O)oc2cc(-n3cccc3)ccc12
Activity [1]: Dose-dependent effect | Activity [2]: 14% | inhibition (Glycine max): 12% | Activity [3]: 14% | inhibition [4]: 46% | inhibition [5]: 9% | inhibition [6]: inactive | Activity [7]: inactive | Activity [8]: inactive

Cc1cc(=O)oc2cc(N3CC=CC3)ccc12
Activity [2]: 5% | inhibition (Glycine max): 28% | Activity [3]: 20% | inhibition [4]: 87% | inhibition [5]: 85% | inhibition [6]: inactive | Activity [7]: inactive | Activity [8]: inactive

Cc1c(C)c2c(c(C)c1O)CCC(C)(C(=O)O)O2 (stereo not drawn)
Activity [1]: Dose-dependent effect | inhibition [4]: 73% | inhibition [5]: 63%

CC(Cc1ccc(O)c(O)c1)C(C)Cc1ccc(O)c(O)c1 (stereo not drawn)
Activity [1]: Dose-dependent effect | Activity [2]: 81% | inhibition (Glycine max): 84% | Activity [3]: 83%

Cc1ccc2ccc(=O)oc2c1
Activity [1]: Dose-dependent effect | Activity [2]: 2% | inhibition (Glycine max): 89% | Activity [3]: 2% | inhibition [5]: 44%

O=c1ccc2cc(N3CC=CC3)ccc2o1
Activity [2]: 49% | Activity [3]: 71% | inhibition [4]: 86% | inhibition [5]: 90% | inhibition [6]: inactive | Activity [7]: inactive | Activity [8]: inactive

O=c1ccc2ccccc2o1
Activity [1]: Dose-dependent effect | Activity [2]: 5% | inhibition (Glycine max): 15% | Activity [3]: 21% | inhibition [5]: 78%

From ChEMBL document CHEMBL1909573, “Synthesis and biological evaluation of (2,5-dihydro-1H-pyrrol-1-yl)-2H-chromen-2-ones as free radical scavengers” (Eur J Med Chem, 2011)
